This note sets out measurements from ChEMBL document CHEMBL1151932, “Antiviral effect of ribonuclease conjugated oligodeoxynucleotides targeting the IRES RNA of the hepatitis C virus” (Bioorg Med Chem Lett, 2009).

Active and inactive are the calls of the source. The calls are words filed in the database; no cut-off is given here.

For data set [1], the system named is Hepatitis C virus. The data set is described as follows: Antiviral activity against HCV infected in human Huh7.5.1 cells assessed as reduction in viral replication treated through microporation 17 hrs prior to infection for 4 hrs measured after 20 hrs by luciferase assay relative to control. The class given is functional, Hepacivirus hominis, Huh-7. Set-up: scale not given: the % may be the effect or the level left. The gist of the method: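 Huh7.5.1 cells electroporated (microporation) with ODNs at 10–1000 nM, then infected with HCVcc; replication read 20 h after infection. Triplicate runs; signal normalised to cell number by WST-1 and expressed as percent of scrambled-sequence non-specific ODN control.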

Data set [2] concerns Hepatitis C virus. The data set is described as follows: Antiviral activity against HCV infected in human Huh7.5.1 cells assessed as reduction in viral replication treated through microporation 17 hrs prior to infection for 4 hrs measured after 20 hrs by luciferase assay. The class given is functional, organism-based. To be noted: Hepacivirus hominis; Huh-7. In outline:
(§1)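 Huh7.5.1 cells were microporated with oligodeoxynucleotide (10–1000 nM) and infected with reporter HCVcc (FL-J6/JFH-5/C19Rluc2AUbi construct) about 17 h later. Viral replication was read 20 h after infection, normalized to cell number by WST-1, and expressed as % of a scrambled-sequence non-specific ODN control. Triplicate.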

Data set [3] has as its system Hepatitis C virus. The data set is described as follows: Antiviral activity against HCV infected in human Huh7.5.1 cells assessed as reduction in viral replication at 100 nM treated through microporation 17 hrs prior to infection for 4 hrs measured after 20 hrs by luciferase assay. The format is functional, organism-based. The note with it: Hepacivirus hominis, Huh-7. The gist of the method: as §1

Data set [4] relates to Hepatitis C virus. The data set is described as follows: Antiviral activity against HCV infected in human Huh7.5.1 cells assessed as reduction in viral replication at 1000 nM treated through microporation 17 hrs prior to infection for 4 hrs measured after 20 hrs by luciferase assay. The class given is functional, organism-based. The note with it: Hepacivirus hominis, Huh-7. In outline:
as §1

Data set [5] concerns Hepatitis C virus. The data set is described as follows: Cytotoxicity against HCV infected in human Huh7.5.1 cells treated through microporation for < 17 hrs prior to 4 hrs infection period measured after 20 hrs postinfection by luciferase assay. The format is organism-based. To be noted: hepacivirus hominis, huh-7, 20 h.
Data set [6] relates to Hepatitis C virus. The data set is described as follows: Cytotoxicity against HCV infected in human Huh7.5.1 cells treated through microporation for 17 hrs prior to 4 hr infection period measured after 20 hrs postinfection by luciferase assay. The class given is organism-based. To be noted: hepacivirus hominis, huh-7, 20 h.
Data set [7] concerns Hepatitis C virus. The data set is described as follows: Antiviral activity against HCV infected in human Huh7.5.1 cells at 1000 nM treated through lipofection after 17 hrs of infection by luciferase assay. The class given is functional, Hepacivirus hominis, Huh-7. The gist of the method:
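Huh7.5.1 cells first infected with HCVcc; after 17 h, ODNs transfected by lipid reagent at 10–1000 nM. Triplicate runs; signal normalised to cell number by WST-1 and expressed as percent of non-specific scrambled ODN control.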

For data set [8], the system named is Hepatitis C virus. The data set is described as follows: Antiviral activity against HCV infected in human Huh7.5.1 cells at 100 nM treated through lipofection after 17 hrs of infection by luciferase assay. The format is functional, organism-based. To be noted: Hepacivirus hominis, Huh-7. The gist of the method:
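Huh7.5.1 cells were infected with reporter HCVcc (FL-J6/JFH-5/C19Rluc2AUbi construct) without trypsinization. After 17 h, cells were transfected with oligodeoxynucleotide using a lipid reagent (10–1000 nM tested). Replication signal was normalized to cell number by WST-1 and expressed as % of a scrambled-sequence non-specific ODN control. Triplicate.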

On to `Cc1cn([C@@H]2O[C@H](COP(=O)(O)O[C@H]3[C@@H](O)[C@H](n4ccc(N)nc4=O)O[C@@H]3COP(=O)(O)O[C@H]3[C@@H](O)[C@H](n4cnc5c(N)ncnc54)O[C@@H]3COP(=O)(O)O[C@H]3[C@@H](O)[C@H](n4cc(C)c(=O)[nH]c4=O)O[C@@H]3COP(=O)(O)O[C@H]3[C@@H](O)[C@H](n4ccc(N)nc4=O)O[C@@H]3COP(=O)(O)O[C@@H]3[C@@H](COP(=O)(O)O[C@H]4[C@@H](O)[C@H](n5ccc(N)nc5=O)O[C@@H]4COP(=O)(O)O[C@H]4[C@@H](O)[C@H](n5cnc6c(N)ncnc65)O[C@@H]4COP(=O)(O)O[C@H]4[C@@H](O)[C@H](n5cnc6c(N)ncnc65)O[C@@H]4COP(=O)(O)O[C@H]4[C@@H](O)[C@H](n5ccc(N)nc5=O)O[C@@H]4COP(=O)(O)O[C@H]4[C@@H](O)[C@H](n5ccc(N)nc5=O)O[C@@H]4COP(=O)(O)O[C@H]4[C@@H](O)[C@H](n5ccc(N)nc5=O)O[C@@H]4COP(=O)(O)O[C@H]4C[C@H](n5cnc6c(N)ncnc65)O[C@@H]4COP(=O)(O)OCCCNC(=O)CCc4c[nH]cn4)OC(n4cnc5c(N)ncnc54)[C@@H]3O)[C@@H](OP(=O)(O)OC[C@H]3O[C@@H](n4ccc(N)nc4=O)[C@H](O)[C@@H]3OP(=O)(O)OC[C@H]3O[C@@H](n4cnc5c(=O)[nH]c(N)nc54)[C@H](O)[C@@H]3OP(=O)(O)OC[C@H]3O[C@@H](n4cnc5c(=O)[nH]c(N)nc54)[C@H](O)[C@@H]3OP(=O)(O)OC[C@H]3O[C@@H](n4ccc(N)nc4=O)[C@H](O)[C@@H]3OP(=O)(O)O)[C@H]2O)c(=O)[nH]c1=O` (some centres undefined), for which the Activity was 50% in the data set with Hepatitis C virus [1]; “Dose-dependent effect” in the data set on Hepatitis C virus [2]; “Toxic” with Hepatitis C virus [5]; “Non-toxic” in the data set with Hepatitis C virus [6]; 50% in the data set on Hepatitis C virus [7]. For the same compound, the outcome with Hepatitis C virus [3] and in the data set with Hepatitis C virus [8] was Active. For the same compound, in the data set with Hepatitis C virus [4], the result was inactive.

As to `Cc1cn([C@@H]2O[C@H](COP(=O)(O)O[C@H]3[C@@H](O)[C@H](n4ccc(N)nc4=O)O[C@@H]3COP(=O)(O)O[C@H]3[C@@H](O)[C@H](n4cnc5c(N)ncnc54)O[C@@H]3COP(=O)(O)O[C@H]3[C@@H](O)[C@H](n4cc(C)c(=O)[nH]c4=O)O[C@@H]3COP(=O)(O)O[C@H]3[C@@H](O)[C@H](n4ccc(N)nc4=O)O[C@@H]3COP(=O)(O)O[C@@H]3[C@@H](COP(=O)(O)O[C@H]4[C@@H](O)[C@H](n5ccc(N)nc5=O)O[C@@H]4COP(=O)(O)O[C@H]4[C@@H](O)[C@H](n5cnc6c(N)ncnc65)O[C@@H]4COP(=O)(O)O[C@H]4[C@@H](O)[C@H](n5cnc6c(N)ncnc65)O[C@@H]4COP(=O)(O)O[C@H]4[C@@H](O)[C@H](n5ccc(N)nc5=O)O[C@@H]4COP(=O)(O)O[C@H]4[C@@H](O)[C@H](n5ccc(N)nc5=O)O[C@@H]4COP(=O)(O)O[C@H]4[C@@H](O)[C@H](n5ccc(N)nc5=O)O[C@@H]4COP(=O)(O)O[C@H]4C[C@H](n5cnc6c(N)ncnc65)O[C@@H]4COP(=O)(O)O)OC(n4cnc5c(N)ncnc54)[C@@H]3O)[C@@H](OP(=O)(O)OC[C@H]3O[C@@H](n4ccc(N)nc4=O)[C@H](O)[C@@H]3OP(=O)(O)OC[C@H]3O[C@@H](n4cnc5c(=O)[nH]c(N)nc54)[C@H](O)[C@@H]3OP(=O)(O)OC[C@H]3O[C@@H](n4cnc5c(=O)[nH]c(N)nc54)[C@H](O)[C@@H]3OP(=O)(O)OC[C@H]3O[C@@H](n4ccc(N)nc4=O)[C@H](O)[C@@H]3OP(=O)(O)O)[C@H]2O)c(=O)[nH]c1=O` (some centres undefined), the Activity in the data set on Hepatitis C virus [1] is 50%; in the data set on Hepatitis C virus [2], “Dose-dependent effect”; in the data set on Hepatitis C virus [5], “Toxic”; in the data set with Hepatitis C virus [6] it was “Non-toxic”; in the data set on Hepatitis C virus [7], 50%. The outcome in the data set on Hepatitis C virus [3] and with Hepatitis C virus [8] was Active.

For `Cc1cn([C@@H]2O[C@H](COP(=O)(O)O[C@H]3[C@@H](O)[C@H](n4ccc(N)nc4=O)O[C@@H]3COP(=O)(O)O[C@H]3[C@@H](O)[C@H](n4cnc5c(N)ncnc54)O[C@@H]3COP(=O)(O)O[C@H]3[C@@H](O)[C@H](n4cc(C)c(=O)[nH]c4=O)O[C@@H]3COP(=O)(O)O[C@H]3[C@@H](O)[C@H](n4ccc(N)nc4=O)O[C@@H]3COP(=O)(O)O[C@H]3[C@@H](O)[C@H](n4cnc5c(N)ncnc54)O[C@@H]3COP(=O)(O)O[C@H]3[C@@H](O)[C@H](n4ccc(N)nc4=O)O[C@@H]3COP(=O)(O)O[C@H]3[C@@H](O)[C@H](n4cnc5c(N)ncnc54)O[C@@H]3COP(=O)(O)O[C@H]3[C@@H](O)[C@H](n4cnc5c(N)ncnc54)O[C@@H]3COP(=O)(O)O[C@H]3[C@@H](O)[C@H](n4ccc(N)nc4=O)O[C@@H]3COP(=O)(O)O[C@H]3[C@@H](O)[C@H](n4ccc(N)nc4=O)O[C@@H]3COP(=O)(O)O[C@H]3[C@@H](O)[C@H](n4ccc(N)nc4=O)O[C@@H]3COP(=O)(O)O[C@H]3[C@@H](O)[C@H](n4cnc5c(N)ncnc54)O[C@@H]3CO)[C@@H](OP(=O)(O)OC[C@H]3O[C@@H](n4ccc(N)nc4=O)[C@H](O)[C@@H]3OP(=O)(O)OC[C@H]3O[C@@H](n4cnc5c(=O)[nH]c(N)nc54)[C@H](O)[C@@H]3OP(=O)(O)OC[C@H]3O[C@@H](n4cnc5c(=O)[nH]c(N)nc54)[C@H](O)[C@@H]3OP(=O)(O)OC[C@H]3O[C@@H](n4cnc(N)cc4=O)C[C@@H]3OP(=O)(O)OCCCNC(=O)CCc3c[nH]cn3)[C@H]2O)c(=O)[nH]c1=O`, the Activity in the data set with Hepatitis C virus [1] was 50%; with Hepatitis C virus [2], “Dose-dependent effect”; in the data set on Hepatitis C virus [5] it was “Toxic”; in the data set with Hepatitis C virus [6], “Non-toxic”; with Hepatitis C virus [7], 50%. Also, the outcome in the data set on Hepatitis C virus [3] and with Hepatitis C virus [8] was Active. Also, the result in the data set with Hepatitis C virus [4] was inactive.

Take `Cc1cn([C@@H]2O[C@H](COP(=O)(O)O[C@H]3[C@@H](O)[C@H](n4ccc(N)nc4=O)O[C@@H]3COP(=O)(O)O[C@H]3[C@@H](O)[C@H](n4ccc(N)nc4=O)O[C@@H]3COP(=O)(O)O[C@H]3[C@@H](O)[C@H](n4ccc(N)nc4=O)O[C@@H]3COP(=O)(O)O[C@H]3[C@@H](O)[C@H](n4cnc5c(N)ncnc54)O[C@@H]3COP(=O)(O)O[C@H]3[C@@H](O)[C@H](n4cnc5c(N)ncnc54)O[C@@H]3COP(=O)(O)O[C@H]3[C@@H](O)[C@H](n4ccc(N)nc4=O)O[C@@H]3CO)[C@@H](OP(=O)(O)OC[C@H]3O[C@@H](n4cnc5c(N)ncnc54)[C@H](O)[C@@H]3OP(=O)(O)OC[C@H]3O[C@@H](n4cnc5c(=O)[nH]c(N)nc54)[C@H](O)[C@@H]3OP(=O)(O)OC[C@H]3O[C@@H](n4cc(C)c(=O)[nH]c4=O)[C@H](O)[C@@H]3OP(=O)(O)OC[C@H]3O[C@@H](n4cc(C)c(=O)[nH]c4=O)[C@H](O)[C@@H]3OP(=O)(O)OC[C@H]3O[C@@H](n4cc(C)c(=O)[nH]c4=O)[C@H](O)[C@@H]3OP(=O)(O)OC[C@H]3O[C@@H](n4cnc5c(=O)[nH]c(N)nc54)[C@H](O)[C@@H]3OP(=O)(O)OC[C@H]3O[C@@H](n4cc(C)c(=O)[nH]c4=O)[C@H](O)[C@@H]3OP(=O)(O)OC[C@H]3O[C@@H](n4ccc(N)nc4=O)[C@H](O)[C@@H]3O[PH](O)(O)OC[C@H]3O[C@@H](n4cnc5c(N)ncnc54)[C@H](O)[C@@H]3OP(=O)(O)OC[C@H]3O[C@@H](n4cnc5c(N)ncnc54)[C@H](O)[C@@H]3OP(=O)(O)O)[C@H]2O)c(=O)[nH]c1=O`: the Activity entry in the data set on Hepatitis C virus [6] is on record as “Non-toxic”.
